The source made the active and inactive calls. The calls are words filed in the database; no cut-off is given here.
Legend:
[1] = test system: HL-60; test: Cytotoxicity against human HL60 cells at 2 mg/mL to 10 ng/mL by MTT assay; format: functional, cell-based
How it was run: (§1)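 Antiproliferative MTT assay on the human leukemia line HL-60, the human carcinoma line HELA and the KB line. Compounds were tested over 2 mg/mL to 10 ng/mL, in triplicate.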

[2] = test system: HeLa; test: Cytotoxicity against human HeLa cells at 2 mg/mL to 10 ng/mL by MTT assay; format: functional, cell-based; how it was run: as §1

Structure (SMILES)	Activity [1]	Activity [2]
COc1cc([C@@H]2c3c(cc(OC)c(OC)c3OC)C[C@@H]3COC[C@H]32)cc(OC)c1OC	inactive	inactive
COc1ccc([C@@H]2c3c(cc(OC)c(OC)c3OC)C[C@@H]3COC[C@H]32)cc1OC	inactive	inactive
COc1cc([C@H]2c3c(cc(OC)c(OC)c3OC)C(=O)[C@@H]3COC[C@@H]23)cc(OC)c1OC	inactive	inactive
COc1cc([C@@H]2c3c(cc(OC)c(OC)c3OC)[C@H](OC(C)=O)[C@@H]3COC[C@@H]23)cc(OC)c1OC	inactive	inactive
